Four molecules from ChEMBL document CHEMBL1123247, “Nucleoside conjugates. 7. Synthesis and antitumor activity of 1-beta-D-arabinofuranosylcytosine conjugates of ether lipids” (J Med Chem, 1986) can be followed below.

A value given as a limit tells only on which side of the number the result lay.

Test [1] deals with L1210. Briefly: Antitumor activity against the ic implanted L1210 lymphoid leukemia in mice expressed as optimal dose (1 qd treatment schedule) required to produce greatest increase in life span was determined. The format is functional, Mus musculus. In a few lines: (§1)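 DBA/2J mice, groups of 6 (26-32 g), got 1 × 10^5 L1210 cells ic on day 0. Dosing was ip starting 24 h later, as a sonicated solution or suspension in 0.9% NaCl with 0.5% Tween-80, over a wide dose range. Mice were followed daily until death. Median survival T/C was taken from survivors per NCI protocols, and ILS = (T/C − 1) × 100. Active range means doses giving ILS ≥25%; optimal dose means greatest ILS.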

The subject of test [2] is L1210. Briefly: Antitumor activity was determined against the ic implanted L1210 lymphoid leukemia in mice by change in […] at 133 mg/kg (1,5,9qd treatment schedule) dosage. In kind it is functional, Mus musculus. In a few lines:
(§2)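 DBA/2J mice, 6 per group (wt 26-32 g), inoculated ic with 1×10^5 L1210 cells on day 0. Dosing ip began 24 h after inoculation, with a sonicated solution or suspension in 0.9% NaCl containing 0.5% Tween-80, given over a range of doses. Animals were followed daily until death. Body weight change, median survival T/C, and %ILS = (T/C − 1) × 100 were computed from survivors per NCI protocols.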

Test [3] relates to L1210. Briefly: Antitumor activity was determined against the ip implanted L1210 leukemia in mice by change in […] at 40 mg/kg (treatment of 1-5qd schedule) dosage. The format is functional, Mus musculus. As to conditions: route intraperitoneal. In a few lines:
(§3)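 DBA/2J mice, 6 per group (wt 23-28 g), inoculated ip with 1×10^6 L1210 cells on day 0. Treatment was given ip in 0.9% NaCl with 0.5% Tween-80, starting 24 h later. Weight change was taken on day 8. Mice were observed daily until death or 45 days. Median survival T/C and %ILS = (T/C − 1) × 100 came from survivors per NCI protocols, and 45-day survivors were counted.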

Test [4] deals with L1210. Briefly: Antitumor activity was determined against the ic implanted L1210 lymphoid leukemia in mice by percent increase in life span at 133 mg/kg (1,5,9qd treatment schedule) dosage. The format is functional, Mus musculus. In a few lines: as §1
The subject of test [5] is L1210. Briefly: Antitumor activity was determined against the ic implanted L1210 lymphoid leukemia in mice by percent increase in life span at 80 mg/kg (1-5qd treatment schedule) dosage. The format is functional, Mus musculus. In a few lines:
as §1

Test [6] deals with P388. Briefly: Antitumor activity was determined against the ip implanted P388 leukemia in mice by range in survival days at 133 mg/kg (treatment of 1,5,9qd schedule) dosage; Range is 31->45. As to conditions: route intraperitoneal. In kind it is functional, Mus musculus.
The test system of test [7] is L1210. Briefly: Antitumor activity was determined against the ic implanted L1210 lymphoid leukemia in mice by change in […] at 100 mg/kg (treatment of 1-5qd schedule) dosage. The format is functional, Mus musculus. In a few lines: as §2
In test [8] the test system is L1210. Briefly: Antitumor activity was determined against the ic implanted L1210 lymphoid leukemia in mice by change in […] at 167 mg/kg (treatment of 1, 5, 9qd schedule) dosage. The format is functional, Mus musculus. In a few lines:
as §2

The test system of test [9] is L1210. The experiment in a line: Antitumor activity was determined against the ic implanted L1210 lymphoid leukemia in mice by percent increase in life span at 167 mg/kg (treatment of 1, 5, 9qd schedule) dosage. The format is functional, Mus musculus. In a few lines: as §1
Test [10] relates to P388. Briefly: Antitumor activity was determined against the ip implanted P388 leukemia in mice by percent increase in life span at 60 mg/kg (treatment of 1-5qd schedule) dosage. The format is functional, Mus musculus. As to conditions: route intraperitoneal. In a few lines:
(§4)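 DBA/2J mice, 23-33 g, in groups of 6, were inoculated ip with 1×10^6 P388 cells on day 0. Dosing was ip from 24 h on the stated schedules, in 0.9% NaCl with 0.5% Tween-80 (sonicated solution or suspension). Survival was followed daily until death or 45 days. Median T/C was calculated from survivors per NCI protocols, with ILS = (T/C − 1) × 100.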

Test [11] concerns P388. Briefly: Antitumor activity was determined against the ip implanted P388 leukemia in mice by range in survival days at 133 mg/kg (treatment of 1,5,9qd schedule) dosage; Range is 23->45. The format is functional, Mus musculus. To be noted: route intraperitoneal.
For test [12], the system named is P388. The experiment in a line: Antitumor activity against ip implanted P388 leukemia in mice expressed as active dose range (1-5qd treatment schedule) required to produce increase in life span by >25% was determined; Range is 40-60. The format is functional, Mus musculus. In a few lines:
(§5)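 P388 leukemia: 1 × 10^6 cells were given ip on day 0 to DBA/2J mice, groups of 6 (23-33 g). Treatment was ip from 24 h after inoculation, vehicle 0.9% NaCl with 0.5% Tween-80. Mice were observed daily until death or 45 days. Median survival T/C was calculated from survivors per NCI protocols, and ILS = (T/C − 1) × 100. Active range means doses giving ILS ≥25%; optimal dose means greatest ILS.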

Test [13] relates to P388. The experiment in a line: Antitumor activity against ip implanted P388 leukemia in mice expressed as active dose range (1 qd treatment schedule) required to produce increase in life span by >25% was determined; Range is 300-500. The format is functional, Mus musculus. In a few lines:
as §5

Test [14] has as its system L1210 (mouse). The experiment in a line: Antitumor activity was determined against the ic implanted L1210 lymphoid leukemia in mice by change in […] at 500 mg/kg (treatment of 1qd schedule) dosage.
The subject of test [15] is L1210. Briefly: Antitumor activity was determined against the ip implanted L1210 leukemia in mice by percent increase in life span at 100 mg/kg (treatment of 1-5qd schedule) dosage. In kind it is functional, Mus musculus. As to conditions: route intraperitoneal. In a few lines: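 DBA/2J mice in groups of 6 (wt 23-28 g) were inoculated ip with 1×10^6 L1210 cells on day 0. Dosing was ip from 24 h, in 0.9% NaCl with 0.5% Tween-80 (conjugates sonicated), across a range of doses. Mice were observed daily until death or 45 days. Median T/C was computed from survivors per NCI protocols, and ILS = (T/C − 1)×100.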

For test [16], the system named is P388. Briefly: Antitumor activity was determined against the ip implanted P388 leukemia in mice by percent median survival rate (treated/control) at 67 mg/kg (treatment of 1,5,9qd schedule) dosage; 25.5/11.0. The format is functional, Mus musculus. To be noted: route intraperitoneal.
For test [17], the system named is L1210. Briefly: Antitumor activity was determined against the ip implanted L1210 leukemia in mice by change in […] at 400 mg/kg (treatment of 1-5qd schedule) dosage. The format is functional, Mus musculus. As to conditions: dose 200 mg/kg; route intraperitoneal; in the assay text read “200 mg/kg” for “400 mg/kg”. In a few lines: as §3
The test system of test [18] is L1210. Briefly: Antitumor activity was determined against the ic implanted L1210 lymphoid leukemia in mice by percent increase in life span at 100 mg/kg (treatment of 1-9qd schedule) dosage. In kind it is functional, Mus musculus. Summed up:
as §1

Test [19] concerns L1210. The experiment in a line: Antitumor activity was determined against the ic implanted L1210 lymphoid leukemia in mice by percent increase in life span at 300 mg/kg (treatment of 1-5qd schedule) dosage. The format is functional, Mus musculus. In a few lines:
as §1

Test [20] has as its system P388. The experiment in a line: Antitumor activity was determined against the ip implanted P388 leukemia in mice by 45-day survivors in mice at 200 mg/kg (treatment of 1-5qd schedule) dosage. The format is functional, Mus musculus. As to conditions: route intraperitoneal. In a few lines: as §4
The subject of test [21] is P388. Briefly: Antitumor activity against ip implanted P388 leukemia in mice expressed as active dose range (1-5qd treatment schedule) required to produce increase in life span by >25% was determined; Range is 20-200. The format is functional, Mus musculus. Summed up: as §5
Test [22] concerns P388. Briefly: Antitumor activity was determined against the ip implanted P388 leukemia in mice by range in survival days at 200 mg/kg (treatment of 1-5qd schedule) dosage; Range is 22-24. The format is functional, Mus musculus. To be noted: route intraperitoneal.

In test [1], `CCCCCCCCCCCCCCCC(=O)OC[C@H](COP(=O)(O)OP(=O)(O)OC[C@H]1O[C@@H](n2ccc(N)nc2=O)[C@@H](O)[C@@H]1O)OC(=O)CCCCCCCCCCCCCCC` yielded an Optimal dose of 300 mg. Further, the Weight change in [2] is reported as -1.11 g mouse-1; in [3] it was -1.9 g mouse-1. Further, the ILS in [4] was found to be 150; in [5], 175. Moreover, in test [6], the Range is 31.
For the molecule `CCCCCCCCCCCCCCCCOCC(COP(=O)(O)OP(=O)(O)OC[C@H]1O[C@@H](n2ccc(N)nc2=O)[C@@H](O)[C@@H]1O)OC(=O)CCCCCCCCCCCCCCC` (mixture of isomers), the Weight change in test [7] is -2.03 g mouse-1; in test [8], -1.15 g mouse-1; in test [14], -2.07 g mouse-1. In addition, the ILS in test [9] was 200; in test [10] it was over 309. Also, the Range in test [11] is 23. Moreover, the Active dose range in [12] came to 40 mg/kg/day; in test [13], 300 mg/kg/day.
The term T/C denotes the ratio of treated to control. In test [15], `CCCCCCCCCCCCCCCCCCOCC(COP(=O)(O)OP(=O)(O)OC[C@H]1O[C@@H](n2ccc(N)nc2=O)[C@@H](O)[C@@H]1O)OC(=O)CCCCCCCCCCCCCCC` (mixture of isomers) returned an ILS of 229. Besides, the T/C in test [16] was 25.5%.
On to `Nc1ccn([C@@H]2O[C@H](CO)[C@@H](O)[C@@H]2O)c(=O)n1` [CYTARABINE], for which the Weight change in test [17] is -2.9 g mouse-1. In addition, the results for the ILS in [18] and in test [19] were 100 and 129, respectively. In test [20], this molecule showed a Survivors of 0. The same molecule came in with an Active dose range in test [21] of 20 mg/kg/day. In [22], this molecule came in with a Range of 22.
